Test: Toxicity liver stage against HepG2, at 10uM
Assay type: cell-based
Set-up: test concentration 10 uM, cell line HepG2-A16-CD81EGFP
Details: human, HepG2-A16-CD81EGFP cells; read-out: INHIBITION
In short: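 Uninfected HepG2-A16-CD81EGFP cells, 3 × 10^3 per well, 1536-well, plated on prespotted compound at 10 μM final, parasite-free screening media added to match infected plates; puromycin 10 μM positive, DMSO 0.5% negative; run in parallel with 48 h PbLuc assay at 37 °C, 5% CO2; viability by CellTiter-Glo luminescence, normalized to controls.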

| SMILES | cytotoxicity at 10 µM [%] |
| --- | --- |
| O=C1N[C@@H]2CCN(C(=O)C3CCC3)[C@@H]2C(=O)N1c1ccc(F)cc1 | -6.43 |
| CO[C@H]1COCCN(C(=O)c2cc(C)oc2C(F)(F)F)C1 | -12.1 |
| CN1C[C@H](O)C[C@H]1c1nc(-c2ccc(OC(F)(F)F)cc2)no1 | -12.2 |
| COCCNC(=O)N1CCN(C(=O)c2nsc3ccc(C)cc23)CC1 | 7 |
| CCOCCNC(=O)c1cccnc1N1CCCC1c1ccccn1 (stereo unspecified) | 4.65 |
| O=C(C1CC(=O)N(c2n[nH]c3cc(Br)ccc23)C1)N1CCOCC1 (stereo unspecified) | -3.27 |
| O=c1n(Cc2cccc(F)c2)nc2ncccn12 | -7.9 |
| Cn1cnc2c1C(C(=O)N1CCOCC1)N(C(=O)c1ccccc1)CC2 (stereo unspecified) | -0.388 |
| Cc1cccc(S(=O)(=O)N2C[C@@H]3OCCN(C(C)C)[C@@H]3C2)c1 | 7.64 |
| O=C(Nc1ccccc1)C1=NOC2(CCCN(C(=O)C3CCCC3)C2)C1 (stereo unspecified) | 4.88 |
| CC(C)(C)CC(=O)N1CCCC2(CC(C(=O)Nc3ccccc3)=NO2)C1 (stereo unspecified) | -6.63 |
| O=C(O)c1ccc2c(c1)C1(CCCCC1)CN2C(=O)c1ccnnc1 | 3.59 |
| O=C1CC(c2cccs2)Cc2[nH]c(=O)ccc21 (stereo unspecified) | 0.185 |
| O=C(NCc1ccco1)N1CCCCC1c1nc(-c2ccncc2)no1 (stereo unspecified) | -7.92 |
| CC(=O)c1nn(-c2ccccc2Cl)c(C)c1C(C)=O | 6.33 |
| CC(C)CNC(=O)CSC1CCc2ccccc2NC1=O (stereo unspecified) | -2.38 |
| COCC1c2nnn(CC3CC3)c2CCN1C(=O)c1cccc(F)c1 (stereo unspecified) | -8.31 |
| FC(F)(F)c1cc(N2CCc3ncnc(NC4CC4)c3CC2)ncn1 | 1.79 |
| CCOC(=O)c1sc(NC(=O)COC)c(C#N)c1C | 7.61 |
| N#Cc1c(N2CCOCC2)nsc1-c1cccnc1 | 17 |
| Cc1cc(C(=O)NCc2c(C)nn(C)c2C)nc(N2CCCC2)n1 | 7.05 |
| O=C(Cn1cc(I)cn1)N1CCCC1 | -0.653 |
| Cc1cc(NC2CC3(CCN(Cc4csc(C)n4)C3)C2)ncn1 (stereo unspecified) | -2.34 |

| SMILES | cytotoxicity at 10 µM [%] |
| --- | --- |
| Cc1cc(-c2ccc(=O)n(C3CCN(C(=O)C4CCC4)CC3)n2)c(C)o1 | 4.22 |
| COCCNc1cccc(C2CCCN2)n1 (stereo unspecified) | -25.9 |
| Cn1nccc1C(=O)N1CCCC1c1[nH]ncc1C(N)=O (stereo unspecified) | -15.2 |
| O=C(CCn1ccnc1)N1C[C@@H](O)[C@H](Oc2cccc(F)c2)C1 | -21.6 |
| O=C(C1CCCC1)N1CCC(c2ncc3c(n2)CCNC3)C1 (stereo unspecified) | -15.3 |
| Cc1ccc2c(c1)C(=O)NCC1(CCN(C(=O)c3cnccn3)CC1)O2 | -15.8 |
| Cc1cc(CN(C)Cc2ncc(C(C)(C)C)o2)no1 | 2.58 |
| Cc1cnn(CC2CCN(CC(O)c3ccccc3F)CC2)c1 (stereo unspecified) | -5.18 |
| Cc1ccc(CN(Cc2cc(=O)n3cccc(C)c3n2)C(C)C)o1 | 7.65 |
| Cc1nc(C(NC(=O)c2cc(C(C)C)[nH]n2)c2ccccc2)n[nH]1 (stereo unspecified) | 11.6 |
| CCC(=O)Nc1nnc2n(Cc3cccc(OC)c3)[nH]c(C)c1-2 | -9.24 |
| COc1cc(F)cc(CNC(=O)Nc2ccn(CC(F)F)n2)c1 | -2.21 |
| CCOC(=O)CCNC(=O)c1cccc2ccc(C)nc12 | -5.15 |
| Cc1ccc(CNC(=O)NCC(=O)NC(C)(C)C)c(N2CCCC2)c1 | 5.68 |
| NC(=O)CN(Cc1ncc(-c2ccccc2)o1)C1CCCC1 | -4.3 |
| Cc1ccc(C(=O)N(Cc2cccc(F)c2)C2CC2)c(=O)[nH]1 | -4.86 |
| CC1CCN(CCCNC(=O)C2CCCCC2)CC1 | -2.63 |
| CC(C)(C(=O)NCCC(=O)O)c1cccc(Br)c1 | 7.01 |
| Cc1cnn(CCC(=O)N(CC2CN(C)CCO2)c2nccs2)c1 (stereo unspecified) | -5.82 |
| COc1c(F)cc(NC(=O)NCc2nncn2C2CC2)cc1F | -4.7 |
| C[S+]([O-])c1nncn1CC(=O)c1cccc(Br)c1 (stereo unspecified) | 1.08 |
| O=C(NS(=O)(=O)c1cc(Cl)ccc1Cl)c1cccc2c1OCCO2 | 10.3 |
| Cc1noc(C)c1CNC(=O)N1CCCC(C)CC1 (stereo unspecified) | -7.31 |

| SMILES | cytotoxicity at 10 µM [%] |
| --- | --- |
| CCCc1nc(C)c(C(=O)NC2CCN(CC(N)=O)CC2)s1 | -6.3 |
| OC1(CNc2cc(C(F)(F)F)nc3ccccc23)CCOCC1 | -11.3 |
| COc1ccccc1C(NC(=O)NC1CC1)c1noc(C)n1 (stereo unspecified) | -4.12 |
| CN(C(=O)C1(C#N)CCCCC1)c1nccs1 | 0.658 |
| Cc1cc(CNC(=O)NCc2cccs2)ccc1S(C)(=O)=O | -6.97 |
| Cc1nccc(CNS(=O)(=O)N2CCCC2c2ccc(C)o2)n1 (stereo unspecified) | -5.88 |
| CN(C(=O)NCCCNc1ccccn1)C1CCS(=O)(=O)C1 (stereo unspecified) | 4.67 |
| Cc1ccoc1C(=O)N(CCN(C)C)Cc1ccccn1 | -5.47 |
| CN(C)C(=O)Cc1ccccc1NCc1cc(C#N)ccc1F | 48.1 |
| CC(C)NC(=O)CS(=O)(=O)c1cc2c(cc1Cl)OCCO2 | -2.46 |
| CCCC(=O)N(C)c1cc(C#N)c2ccccc2n1 | -7.55 |
| CCOc1ccc(CN2C(=O)CC(C)(C)C2=O)nc1 | -11.9 |
| Cn1ncc2c1CCCC2NCc1ccc(OCc2cccnc2)cc1 (stereo unspecified) | 4.13 |
| CN(CCCc1cc(-c2ccc(F)cc2)n(C)n1)CC(=O)NC(N)=O | 1.04 |
| CCOC1CCN(C(=O)c2c(Cl)c3ccccc3n2C)CC1 | 6.56 |
| O=C(NCCCn1nc2ccccn2c1=O)NC1CCC(O)CC1 (stereo unspecified) | -12.8 |
| CC(=O)N(C)Cc1ncn2c1CN(C(=O)CC1CC1)CCC2 | -110 |
| CN(C)c1ccnc(-c2ccnc3c2ccn3C)n1 | 20.2 |
| CCn1c(N)nc2cc(C(=O)N3CCN(CC(F)(F)F)CC3)cnc21 | -2.03 |
| O=C(c1ccc(C2CCCN2C(=O)c2ccc[nH]2)s1)N1CCSCC1 (stereo unspecified) | 3.59 |
| CC(C)N1CCCC(C(=O)NCCc2csc(-c3ccncc3)n2)C1 (stereo unspecified) | -17.4 |
| CCN(CCn1cccn1)Cc1nc(-c2ccoc2)oc1C | -5.48 |
| Cc1cc(C2CCCN2Cc2cccc(C(=O)Nc3nccs3)c2)no1 (stereo unspecified) | -4.12 |

| SMILES | cytotoxicity at 10 µM [%] |
| --- | --- |
| CN1CSC[C@H]1C(=O)N1CCN(Cc2cccc(Cl)c2)CC1 | -4.28 |
| CN(Cc1ncc[nH]1)CC1CCOc2ccccc2C1 (stereo unspecified) | -1.93 |
| O=C(c1ccc(C2CCCN2C(=O)c2cscn2)s1)N1CCSCC1 (stereo unspecified) | -4.31 |
| CN(Cc1cc2n(n1)CCCNC2)Cc1cc(-c2ccncc2)no1 | 3.67 |
| CC(=O)Nc1ccc(-c2cn(CCn3c(C)cc(C)nc3=O)nn2)cc1 | 5.03 |
| O=C(NCCc1nc(C2CC2)no1)[C@H]1CNC[C@H](C(=O)N2CCCC2)C1 | -107 |
| Cn1nccc1CCNC(=O)[C@H]1CNC[C@H](C(=O)N2CCCC2)C1 | -133 |
| CCN(CC)S(=O)(=O)N1CCCC(c2cccc(C(=O)O)c2)C1 (stereo unspecified) | -10 |
| CN(Cc1ccco1)C(=O)C1CSCN1C(=O)c1cccs1 (stereo unspecified) | -7.81 |
| c1ccc(Cc2nnc(CN3CCc4cncnc4C3)o2)cc1 | -4.48 |
| NC(=O)NCC1CCCCN1Cc1nc(-c2ccco2)no1 (stereo unspecified) | -6.06 |
| CN(Cc1noc(C2CC2)n1)C1CCN(Cc2cccc(F)c2F)C1 (stereo unspecified) | -13 |
| CCc1ncncc1C(=O)N1CCCC(n2nc(C)nc2C)C1 (stereo unspecified) | -6.54 |
| CN(C)C1CCN(C(=O)Cc2csc(-c3ncccn3)n2)CC1 | -0.279 |
| CC(C)N(C(=O)CN(C)C1CCc2ccccc21)C(C)C (stereo unspecified) | -9.3 |
| O=C(Cc1n[nH]c2ccccc12)N1CCCCC1Cn1cccn1 (stereo unspecified) | -14.8 |
| COc1ccc(C(=O)N2CCC(Nc3cccnn3)CC2)c(F)c1 | -8.96 |
| CCCc1nc(CNC(C)Cn2cccn2)cs1 (stereo unspecified) | -12.5 |
| Cc1noc(C(C)C)c1C(=O)NCCN1CCOCC1 | -8.73 |
| CC(=O)N1CCCN(C(=O)NCCOc2ccc3c(c2)OCO3)CC1 | -14.9 |
| CC(NC(=O)CCC1CCCCC1)c1nnc2n1CCC2 (stereo unspecified) | -27.1 |
| CN(C)c1ccc(C(=O)N2CCCN(Cc3cscn3)CC2)nn1 | -9.39 |
| Cc1nc(CN2CCOC(Cn3cccn3)C2)nc2ccccc12 (stereo unspecified) | -24.8 |

| SMILES | cytotoxicity at 10 µM [%] |
| --- | --- |
| Cc1csc(CNC(=O)N(C)Cc2ccc3c(c2)OCO3)n1 | -4.31 |
| CCc1nc(CN2CCCN(C(=O)c3cn[nH]c3C)CC2)cs1 | -2.97 |
| CC(C)c1cc(C(=O)NCCn2nc3ccccn3c2=O)n[nH]1 | -8.5 |
| Cc1nc(CN(C)C2CCCN(c3cccnn3)C2)no1 (stereo unspecified) | -7.1 |
| CCOC(=O)N1CCC(C(=O)c2cc(F)ccc2F)CC1 | -8.11 |
| CCn1cc(NC(=O)NCC(O)c2ccccc2)cn1 (stereo unspecified) | -1.14 |
| CCOC(=O)CSc1nnc([C@@H](N)C(C)CC)o1 (stereo partly specified) | 2 |
| CN(Cc1cccnc1)[C@@H]1CN(C(=O)CC2CC2)[C@@H]2CCCO[C@H]12 | 7.86 |
| Cn1nc(CN2CCCC2)c2c1CN(C(=O)c1cccnc1)CC2 | -146 |
| CC(C)N(C)Cc1cnc2n1CCN(S(=O)(=O)c1ccccc1)C2 | -1.72 |
| CCN(CC)CC1CN(Cc2ccc(C)s2)Cc2nccn2C1 (stereo unspecified) | 2.32 |
| Fc1ccc(CN2CCO[C@H]3[C@H](OCC4CC4)CC[C@@H]32)cc1 | -5.34 |
| CCCC(=O)N1C[C@@H]2CCN(c3cnccn3)C[C@@H]2C1 | -1.48 |
| COCC(=O)N1CC[C@@H](OCC2CC2)[C@@H]1Cc1cccnc1 | -4.92 |
| O=C(Cc1ccccn1)N1C[C@H](OCc2cccnc2)[C@H]2COC[C@H]21 | 12.3 |
| CCOc1ncnc2c1CCN(C(=O)NCc1cccnc1)CC2 | -127 |
| Cc1ccc(NCc2cncc3c2CCN(Cc2ccccn2)C3)nn1 | -6.4 |
| O=C(Cc1cccs1)N1C[C@@H]2OCCN(CC3CCCC3)[C@@H]2C1 | -4.75 |
| O=C(c1cc(F)cc(Cl)c1)N1C[C@H]2CC[C@@H](C1)N(Cc1ccccc1)C2 | -128 |

Source: ChEMBL document CHEMBL4513216, “Probing the Open Global Health Chemical Diversity Library for Multistage-Active Starting Points for Next-Generation Antimalarials” (ACS Infect Dis, 2020)
